ChEMBL document CHEMBL1641413, “Identification of 3-sulfonylindazole derivatives as potent and selective 5-HT(6) antagonists” (Bioorg Med Chem, 2011)
Activity calls are given as the source filed them. The rule behind the calls is not given here.

Columns and labels:
[1] = % bound in plasma; type: ADME, cell-free; settings: read-out: PPB
[2] = target: T1, 5-hydroxytryptamine receptor 6 (Homo sapiens, UniProt P50406); assay: Displacement of [3H]-LSD from cloned human 5-HT6 receptor expressed in human HeLa cells; type: cell-based
T1 sequence (P50406 whole entry): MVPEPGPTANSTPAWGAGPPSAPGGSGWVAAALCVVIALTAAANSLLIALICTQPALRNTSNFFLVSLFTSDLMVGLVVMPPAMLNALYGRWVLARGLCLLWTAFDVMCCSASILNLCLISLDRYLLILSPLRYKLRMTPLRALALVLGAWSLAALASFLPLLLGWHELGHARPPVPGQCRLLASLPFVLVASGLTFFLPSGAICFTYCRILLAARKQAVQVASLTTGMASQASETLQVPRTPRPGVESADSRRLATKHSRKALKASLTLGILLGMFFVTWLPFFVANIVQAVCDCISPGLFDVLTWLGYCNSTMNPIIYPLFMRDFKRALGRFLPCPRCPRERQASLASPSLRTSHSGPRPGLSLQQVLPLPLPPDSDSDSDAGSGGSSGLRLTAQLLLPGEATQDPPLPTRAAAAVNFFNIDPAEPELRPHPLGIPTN
In short: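 Radioligand displacement of [³H]-LSD from cloned human 5-HT6 receptors stably expressed in HeLa cells; compounds tested as HCl salts; Ki values determined in triplicate.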

[3] = target: T1, 5-hydroxytryptamine receptor 6; assay: Antagonist activity at cloned human 5-HT6 receptor expressed in human HeLa cells assessed as inhibition of 5HT-induced cyclic AMP formation; type: functional, cell-based
[4] = Solubility of the compound in water; type: physicochemical
[5] = target: T2, 5-hydroxytryptamine receptor 2C (Homo sapiens, UniProt P28335); assay: Binding affinity to 5-HT2C receptor
T2 sequence (P28335 whole entry): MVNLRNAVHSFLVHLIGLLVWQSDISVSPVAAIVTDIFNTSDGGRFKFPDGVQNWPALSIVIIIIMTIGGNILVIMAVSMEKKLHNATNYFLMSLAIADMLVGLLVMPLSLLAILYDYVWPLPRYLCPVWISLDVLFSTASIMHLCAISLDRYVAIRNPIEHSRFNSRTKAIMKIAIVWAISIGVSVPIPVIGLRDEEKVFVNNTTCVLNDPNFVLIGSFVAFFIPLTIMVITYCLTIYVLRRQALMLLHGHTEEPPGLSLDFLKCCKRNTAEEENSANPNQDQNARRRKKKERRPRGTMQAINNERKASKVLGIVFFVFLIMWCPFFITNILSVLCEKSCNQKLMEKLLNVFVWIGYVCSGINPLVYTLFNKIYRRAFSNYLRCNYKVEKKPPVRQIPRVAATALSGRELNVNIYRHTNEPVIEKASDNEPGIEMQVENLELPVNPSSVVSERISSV

[6] = target: 5-hydroxytryptamine receptor 1D (Homo sapiens, UniProt P28221); assay: Binding affinity to 5-HT1D receptor
Chain of 5-hydroxytryptamine receptor 1D (P28221 whole entry): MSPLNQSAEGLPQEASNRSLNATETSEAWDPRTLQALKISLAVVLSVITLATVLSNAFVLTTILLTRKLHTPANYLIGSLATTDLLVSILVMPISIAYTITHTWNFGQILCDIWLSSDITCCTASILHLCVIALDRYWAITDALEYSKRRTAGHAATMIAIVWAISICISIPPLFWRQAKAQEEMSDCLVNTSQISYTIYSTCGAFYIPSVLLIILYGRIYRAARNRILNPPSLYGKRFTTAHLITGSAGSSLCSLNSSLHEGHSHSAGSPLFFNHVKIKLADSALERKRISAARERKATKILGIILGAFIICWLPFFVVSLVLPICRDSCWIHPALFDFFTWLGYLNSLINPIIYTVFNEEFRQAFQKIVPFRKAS

[7] = target: 5-hydroxytryptamine receptor 1B (Homo sapiens, UniProt P28222); assay: Binding affinity to 5-HT1B receptor
Chain of 5-hydroxytryptamine receptor 1B (P28222 whole entry): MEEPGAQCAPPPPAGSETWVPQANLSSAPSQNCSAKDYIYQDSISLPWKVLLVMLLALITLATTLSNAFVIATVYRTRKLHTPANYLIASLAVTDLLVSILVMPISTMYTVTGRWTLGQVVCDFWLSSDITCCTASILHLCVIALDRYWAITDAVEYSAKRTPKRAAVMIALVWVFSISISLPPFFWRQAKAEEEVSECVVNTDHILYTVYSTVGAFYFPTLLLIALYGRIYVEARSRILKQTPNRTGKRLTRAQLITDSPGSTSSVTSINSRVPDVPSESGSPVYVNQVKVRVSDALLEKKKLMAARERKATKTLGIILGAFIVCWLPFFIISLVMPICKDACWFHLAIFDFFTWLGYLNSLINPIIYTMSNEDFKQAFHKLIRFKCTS

[8] = Binding affinity to P-glycoprotein
[9] = Half life in human microsomes; type: ADME, Microsome
[10] = Half life in rat microsomes; type: ADME, Microsome
[11] = target: T3, 5-hydroxytryptamine receptor 2B (Homo sapiens, UniProt P41595); assay: Binding affinity to 5-HT2B receptor
T3 sequence (P41595 whole entry): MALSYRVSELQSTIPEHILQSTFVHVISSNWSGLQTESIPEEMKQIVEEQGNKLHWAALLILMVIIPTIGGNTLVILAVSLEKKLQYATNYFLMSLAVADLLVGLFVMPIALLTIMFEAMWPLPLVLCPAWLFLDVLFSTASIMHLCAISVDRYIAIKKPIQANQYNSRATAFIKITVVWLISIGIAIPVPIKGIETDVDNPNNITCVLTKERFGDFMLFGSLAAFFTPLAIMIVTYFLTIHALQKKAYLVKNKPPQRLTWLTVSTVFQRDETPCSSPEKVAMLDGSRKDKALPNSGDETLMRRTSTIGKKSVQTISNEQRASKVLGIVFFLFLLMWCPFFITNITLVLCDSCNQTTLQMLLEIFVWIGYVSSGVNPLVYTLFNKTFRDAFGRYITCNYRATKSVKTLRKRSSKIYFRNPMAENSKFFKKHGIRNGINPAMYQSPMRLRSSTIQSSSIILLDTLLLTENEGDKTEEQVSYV

D(2) dopamine receptor = D(2) dopamine receptor (Homo sapiens, UniProt P14416); assay: Binding affinity to dopamine D2 receptor
Chain of D(2) dopamine receptor (P14416 whole entry): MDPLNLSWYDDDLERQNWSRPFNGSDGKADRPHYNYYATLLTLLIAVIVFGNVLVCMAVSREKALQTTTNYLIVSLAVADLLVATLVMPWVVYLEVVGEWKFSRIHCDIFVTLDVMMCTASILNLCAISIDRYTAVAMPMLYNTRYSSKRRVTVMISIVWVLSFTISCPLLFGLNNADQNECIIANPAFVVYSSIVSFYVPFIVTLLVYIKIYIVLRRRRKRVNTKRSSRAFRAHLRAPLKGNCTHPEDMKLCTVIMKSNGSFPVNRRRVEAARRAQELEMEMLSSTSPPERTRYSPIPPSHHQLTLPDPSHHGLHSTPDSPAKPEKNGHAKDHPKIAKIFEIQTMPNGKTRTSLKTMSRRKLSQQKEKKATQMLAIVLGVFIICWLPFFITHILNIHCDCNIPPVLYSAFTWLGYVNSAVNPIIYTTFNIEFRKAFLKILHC

[12] = target: 5-hydroxytryptamine receptor 7 (Homo sapiens, UniProt P34969); assay: Binding affinity to 5-HT7 receptor
Chain of 5-hydroxytryptamine receptor 7 (P34969 whole entry): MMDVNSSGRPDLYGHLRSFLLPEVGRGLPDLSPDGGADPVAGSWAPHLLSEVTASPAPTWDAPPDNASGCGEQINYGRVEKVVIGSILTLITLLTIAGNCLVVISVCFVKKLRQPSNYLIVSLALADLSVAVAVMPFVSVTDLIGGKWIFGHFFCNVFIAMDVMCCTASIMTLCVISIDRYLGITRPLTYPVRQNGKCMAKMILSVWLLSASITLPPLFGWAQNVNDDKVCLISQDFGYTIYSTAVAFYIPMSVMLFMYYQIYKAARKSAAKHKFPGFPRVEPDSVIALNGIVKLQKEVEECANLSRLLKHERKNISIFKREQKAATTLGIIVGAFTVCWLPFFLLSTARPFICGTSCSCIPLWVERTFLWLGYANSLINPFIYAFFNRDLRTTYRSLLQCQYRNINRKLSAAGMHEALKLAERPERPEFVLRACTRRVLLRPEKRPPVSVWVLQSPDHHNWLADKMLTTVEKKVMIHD

[13] = target: T4, 5-hydroxytryptamine receptor 1A (Homo sapiens, UniProt P08908); assay: Binding affinity to 5-HT1A receptor
T4 sequence (P08908 whole entry): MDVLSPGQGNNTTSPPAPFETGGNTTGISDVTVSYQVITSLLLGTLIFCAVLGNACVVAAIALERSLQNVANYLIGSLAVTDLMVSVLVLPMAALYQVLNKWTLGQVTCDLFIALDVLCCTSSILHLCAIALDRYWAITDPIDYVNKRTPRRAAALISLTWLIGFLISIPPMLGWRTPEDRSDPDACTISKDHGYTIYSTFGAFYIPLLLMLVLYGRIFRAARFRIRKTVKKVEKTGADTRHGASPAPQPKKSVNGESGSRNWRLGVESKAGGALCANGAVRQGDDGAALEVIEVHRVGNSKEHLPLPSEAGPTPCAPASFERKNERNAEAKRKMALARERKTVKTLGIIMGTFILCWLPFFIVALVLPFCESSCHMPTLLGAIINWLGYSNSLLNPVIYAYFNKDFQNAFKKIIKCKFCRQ

[14] = target: T3, 5-hydroxytryptamine receptor 2B; assay: Agonist activity at 5-HT2B receptor at 0.1 nM to 10 uM by FLIPR assay; type: functional
[15] = target: T5, Alpha-2A adrenergic receptor (Homo sapiens, UniProt P08913); assay: Binding affinity to adrenergic alpha2A receptor
T5 sequence (P08913 whole entry): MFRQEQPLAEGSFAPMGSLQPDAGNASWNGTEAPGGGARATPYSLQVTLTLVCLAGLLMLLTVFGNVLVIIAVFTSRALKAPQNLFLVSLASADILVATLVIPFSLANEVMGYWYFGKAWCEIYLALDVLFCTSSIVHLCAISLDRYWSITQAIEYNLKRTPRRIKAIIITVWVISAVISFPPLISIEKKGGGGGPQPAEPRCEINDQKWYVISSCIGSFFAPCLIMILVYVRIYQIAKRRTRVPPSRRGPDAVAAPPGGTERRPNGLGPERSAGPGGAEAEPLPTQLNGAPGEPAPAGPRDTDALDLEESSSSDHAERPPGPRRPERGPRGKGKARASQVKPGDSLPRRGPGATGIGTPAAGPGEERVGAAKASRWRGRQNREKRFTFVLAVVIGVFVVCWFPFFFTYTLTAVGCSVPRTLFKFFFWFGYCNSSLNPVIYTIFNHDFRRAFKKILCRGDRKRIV

O=C(CCN1CCCCC1)Nc1cccc2c(S(=O)(=O)c3cccc4ccccc34)n[nH]c12
fraction unbound [1]: > 0.2 | Ki [2]: 24 nM

O=S(=O)(c1cccc2ccccc12)c1n[nH]c2c(NC3CCNCC3)cccc12
fraction unbound [1]: > 0.2 | Ki [2]: 30 nM

NCCNc1ccc2c(S(=O)(=O)c3cccc4ccccc34)n[nH]c2c1
fraction unbound [1]: > 0.2 | Ki [2]: 17 nM | IC50 [3]: 87 nM

NCCNc1cccc2c(S(=O)(=O)c3cccc4ccccc34)n[nH]c12
fraction unbound [1]: > 0.2 | Ki [2]: 17 nM | IC50 [3]: 93 nM

O=S(=O)(c1cccc2ccccc12)c1n[nH]c2cccc(NC3CCNCC3)c12
fraction unbound [1]: > 0.2 | Ki [2]: 2.8 nM | IC50 [3]: 56 nM

O=S(=O)(c1cccc2ccccc12)c1n[nH]c2cccc(NCC3CCNCC3)c12
fraction unbound [1]: > 0.2 | Ki [2]: 9.5 nM | IC50 [3]: 21 nM

NCCNc1ccc2[nH]nc(S(=O)(=O)c3cccc4ccccc34)c2c1
fraction unbound [1]: > 0.2 | Ki [2]: 6.7 nM | IC50 [3]: 13 nM

O=S(=O)(c1cccc(F)c1)c1n[nH]c2ccc(NC3CCNCC3)cc12
fraction unbound [1]: > 0.2 | Ki [2]: 6.7 nM | IC50 [3]: 94 nM

CN(C)CCNC(=O)c1ccc2[nH]nc(S(=O)(=O)c3cccc4ccccc34)c2c1
fraction unbound [1]: > 0.2 | Ki [2]: 2.9 nM | IC50 [3]: 103 nM

CC(N)CNc1ccc2[nH]nc(S(=O)(=O)c3cccc4ccccc34)c2c1 (stereo unspecified)
fraction unbound [1]: > 0.2 | Ki [2]: 1.4 nM | IC50 [3]: 30 nM

O=S(=O)(c1cccc2ccccc12)c1n[nH]c2cc(NC3CCCNC3)ccc12 (stereo unspecified)
fraction unbound [1]: > 0.2 | Ki [2]: 57 nM

O=S(=O)(c1ccc(C(F)(F)F)cc1)c1n[nH]c2ccc(NC3CCNCC3)cc12
fraction unbound [1]: > 0.2 | Ki [2]: 1.5 nM | IC50 [3]: 27 nM

O=S(=O)(c1cccc2ccccc12)c1n[nH]c2ccc(NCC3CCNCC3)cc12
fraction unbound [1]: > 0.2 | Ki [2]: 3.5 nM | IC50 [3]: 174 nM

O=C(Nc1cccc2c(S(=O)(=O)c3cccc4ccccc34)n[nH]c12)C1CCNCC1
fraction unbound [1]: > 0.2 | Ki [2]: 28 nM

Cl.O=S(=O)(c1ccc2ccccc2c1)c1n[nH]c2ccc(NC3CCNCC3)cc12
solubility [4]: > 100 µg/mL | Ki [5]: > 5000 nM | Ki [6]: > 5000 nM | fraction unbound [1]: > 0.2 | Ki [7]: > 5000 nM | Activity [8]: inactive | half-life [9]: > 30 min | half-life [10]: > 30 min | Ki [11]: 675 nM | Ki [2]: 0.6 nM | Ki (D(2) dopamine receptor): > 5000 nM | IC50 [3]: 16 nM | Ki [12]: > 5000 nM | Ki [13]: 4350 nM | Activity [14]: inactive | Ki [15]: > 5000 nM

O=S(=O)(c1ccccc1)c1n[nH]c2ccc(NC3CCNCC3)cc12
fraction unbound [1]: > 0.2 | Ki [2]: 3.1 nM | IC50 [3]: 125 nM

CC(C)c1ccc(S(=O)(=O)c2n[nH]c3ccc(NC4CCNCC4)cc23)cc1.Cl
solubility [4]: > 100 µg/mL | Ki [5]: 1770 nM | Ki [6]: 1500 nM | fraction unbound [1]: > 0.2 | Ki [7]: 2730 nM | Activity [8]: inactive | half-life [9]: > 30 min | half-life [10]: > 30 min | Ki [11]: 1760 nM | Ki [2]: 1 nM | Ki (D(2) dopamine receptor): > 5000 nM | IC50 [3]: 14 nM | Ki [12]: > 5000 nM | Ki [13]: 859 nM | Activity [14]: inactive | Ki [15]: > 5000 nM

Cc1cccc(S(=O)(=O)c2n[nH]c3ccc(NC4CCNCC4)cc23)c1
fraction unbound [1]: > 0.2 | Ki [2]: 0.8 nM | IC50 [3]: 19 nM

Cl.NCCC(=O)Nc1ccc2[nH]nc(S(=O)(=O)c3cccc4ccccc34)c2c1
solubility [4]: > 100 µg/mL | Ki [5]: 573 nM | Ki [6]: > 5000 nM | fraction unbound [1]: > 0.2 | Ki [7]: > 5000 nM | Activity [8]: inactive | half-life [9]: > 30 min | half-life [10]: > 30 min | Ki [11]: 344 nM | Ki [2]: 1.5 nM | Ki (D(2) dopamine receptor): > 5000 nM | IC50 [3]: 3.8 nM | Ki [12]: > 5000 nM | Ki [13]: > 5000 nM | Activity [14]: inactive | Ki [15]: > 5000 nM

O=C(NCCN1CCCCC1)c1ccc2[nH]nc(S(=O)(=O)c3cccc4ccccc34)c2c1
fraction unbound [1]: > 0.2 | Ki [2]: 107 nM

O=S(=O)(c1ccc(Cl)cc1)c1n[nH]c2ccc(NC3CCNCC3)cc12
fraction unbound [1]: > 0.2 | Ki [2]: 2.3 nM | IC50 [3]: 44 nM

NCCNCc1ccc2[nH]nc(S(=O)(=O)c3cccc4ccccc34)c2c1
fraction unbound [1]: > 0.2 | Ki [2]: 12 nM | IC50 [3]: 156 nM

CN(C)CCN(C)Cc1ccc2[nH]nc(S(=O)(=O)c3cccc4ccccc34)c2c1
fraction unbound [1]: > 0.2 | Ki [2]: 14 nM | IC50 [3]: 91 nM

O=C(Nc1cccc2c(S(=O)(=O)c3cccc4ccccc34)n[nH]c12)C1CCCNC1 (stereo unspecified)
fraction unbound [1]: > 0.2 | Ki [2]: 9.8 nM | IC50 [3]: 48 nM

O=S(=O)(c1cccc2ccccc12)c1n[nH]c2cccc(NC3CCCNC3)c12 (stereo unspecified)
fraction unbound [1]: > 0.2 | Ki [2]: 4.2 nM | IC50 [3]: 88 nM

CCN(CC)CCC(=O)Nc1cccc2c(S(=O)(=O)c3cccc4ccccc34)n[nH]c12
fraction unbound [1]: > 0.2 | Ki [2]: 27 nM | IC50 [3]: 137 nM

NCCC(=O)Nc1ccc2c(S(=O)(=O)c3cccc4ccccc34)n[nH]c2c1
fraction unbound [1]: > 0.2 | Ki [2]: 24 nM | IC50 [3]: 456 nM

COc1ccc(S(=O)(=O)c2n[nH]c3ccc(NC4CCNCC4)cc23)cc1
fraction unbound [1]: > 0.2 | Ki [2]: 9.8 nM | IC50 [3]: 126 nM

O=S(=O)(c1cccc2ccccc12)c1n[nH]c2cc(NC3CCNCC3)ccc12
fraction unbound [1]: > 0.2 | Ki [2]: 53 nM

O=S(=O)(c1cccc2ccccc12)c1n[nH]c2cc(NCC3CCNCC3)ccc12
fraction unbound [1]: > 0.2 | Ki [2]: 44 nM

O=S(=O)(c1cccc2ccccc12)c1n[nH]c2c(NCC3CCNCC3)cccc12
fraction unbound [1]: > 0.2 | Ki [2]: 17 nM | IC50 [3]: 87 nM

O=C(CCN1CCCCC1)Nc1ccc2c(S(=O)(=O)c3cccc4ccccc34)n[nH]c2c1
fraction unbound [1]: > 0.2 | Ki [2]: 12 nM | IC50 [3]: 90 nM

O=S(=O)(c1cccc2ccccc12)c1n[nH]c2ccc(NC3CCCNC3)cc12 (stereo unspecified)
fraction unbound [1]: > 0.2 | Ki [2]: 1.7 nM | IC50 [3]: 95 nM

CC(C)[C@H](N)CNc1ccc2[nH]nc(S(=O)(=O)c3cccc4ccccc34)c2c1
fraction unbound [1]: > 0.2

CN(C)CCC(=O)Nc1ccc2c(S(=O)(=O)c3cccc4ccccc34)n[nH]c2c1
fraction unbound [1]: > 0.2 | Ki [2]: 44 nM

O=C(Nc1ccc2c(S(=O)(=O)c3cccc4ccccc34)n[nH]c2c1)C1CCNCC1
fraction unbound [1]: > 0.2 | Ki [2]: 31 nM

O=S(=O)(c1ccc(F)cc1)c1n[nH]c2ccc(NC3CCNCC3)cc12
fraction unbound [1]: > 0.2 | Ki [2]: 6.3 nM | IC50 [3]: 118 nM

CCN(CC)CCC(=O)Nc1ccc2c(S(=O)(=O)c3cccc4ccccc34)n[nH]c2c1
fraction unbound [1]: > 0.2 | Ki [2]: 65 nM

O=S(=O)(c1cccc2ccccc12)c1n[nH]c2ccc(CN3CCNCC3)cc12
fraction unbound [1]: > 0.2 | Ki [2]: 0.24 nM | IC50 [3]: 19 nM

NCCC(=O)Nc1cccc2c(S(=O)(=O)c3cccc4ccccc34)n[nH]c12
fraction unbound [1]: > 0.2 | Ki [2]: 3.4 nM

O=S(=O)(c1cccc2ccccc12)c1n[nH]c2c(NC3CCCNC3)cccc12 (stereo unspecified)
fraction unbound [1]: > 0.2 | Ki [2]: 66 nM

CN(C)CCC(=O)Nc1cccc2c(S(=O)(=O)c3cccc4ccccc34)n[nH]c12
fraction unbound [1]: > 0.2 | Ki [2]: 4.8 nM | IC50 [3]: 137 nM
